Assay results taken from ChEMBL document CHEMBL2331545, “Synthesis of antioxidants for prevention of age-related macular degeneration” (J Nat Prod, 2013).
Calls of active or inactive are those of the source. The rule behind the calls is not given here.

Columns and labels:
[1] = Inhibition of A2E photooxidation at 100 uM after 5 mins by reversed-phase HPLC analysis; format: functional
In short: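 Cell-free assay: A2E (200 µM DMSO stock) added to DPBS, antioxidant from DMSO solution added to 100 µM final. Irradiated at 430 nm (2.8 mW/cm2) for 5 min. Samples diluted with EtOH and analysed by reversed-phase HPLC under dim red light. Percent photooxidation taken as A2E loss relative to unirradiated samples.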

ARPE-19 = assay: Inhibition of intracellular A2E photooxidation in human ARPE19 cells at 20 uM after 18 days; format: functional, cell-based
In short: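 ARPE-19 cells (lacking endogenous A2E) grown to confluence for 5 days, then fed 10 µM synthetic A2E for 18 days in medium with 10% FBS. Antioxidant at 20 µM present on days 10–18. Cells washed in DPBS and irradiated at 430 nm (2.8 mW/cm2) for 10 min. Trypsinised, counted, dried, methanol-extracted. A2E quantified by reversed-phase HPLC; loss versus unirradiated cells gave percent photooxidation.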

O=c1c(O)c(-c2ccc(O)c(O)c2)oc2c(CN3CCOCC3)c(O)cc(O)c12
inhibition [1]: Active | inhibition (ARPE-19): Active

CN(CCN(C)Cc1c(O)cc(O)c2c(=O)c(O)c(-c3ccc(O)c(O)c3)oc12)Cc1c(O)cc(O)c2c(=O)c(O)c(-c3ccc(O)c(O)c3)oc12
inhibition [1]: Active | inhibition (ARPE-19): Active

O=c1c(O)c(-c2ccc(O)c(O)c2)oc2c(CN3CCc4cc(O)c(O)cc4C3)c(O)cc(O)c12
inhibition [1]: Active | inhibition (ARPE-19): Active

O=c1c(O)c(-c2ccc(O)c(O)c2)oc2c(CN3CCN(Cc4c(O)cc(O)c5c(=O)c(O)c(-c6ccc(O)c(O)c6)oc45)CC3)c(O)cc(O)c12
inhibition [1]: Active | inhibition (ARPE-19): Active

O=c1c(O)c(-c2ccc(O)c(O)c2)oc2cc(O)cc(O)c12
inhibition [1]: Active | inhibition (ARPE-19): Active
